In ChEMBL document CHEMBL1145212, “Fluorinated diaryl sulfides as serotonin transporter ligands: synthesis, structure-activity relationship study, and in vivo evaluation of fluorine-18-labeled compounds as PET imaging agents” (J Med Chem, 2005):

Legend:
Settings in all cases: tested as the 18F-labelled form
Rattus norvegicus [1] = species on record: Rattus norvegicus; test: Regional uptake of [18F]AFA in cerebellum of rat pretreated with compound nisoxetine; n=3; type: functional, organism-based
Method in brief: (§1)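 Male Sprague-Dawley rats, three per group, received blocker (2 mg/kg iv in saline) or saline only (controls) 10–15 min before about 20 µCi of tail-vein F-18 radioligand. Killed 60 min after tracer. Blood and brain regions weighed and gamma-counted. %ID/g was decay- and tail-corrected; mean ± SD.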

Rattus norvegicus [2] = species on record: Rattus norvegicus; test: Regional uptake of [18F]AFA in cerebellum of rat pretreated with compound citalopram; n=3; type: functional, organism-based; method in brief: as §1
Rattus norvegicus [3] = species on record: Rattus norvegicus; test: Regional uptake of [18F]AFA in hypothalamus of rat pretreated with compound GBR-12935; n=3; type: functional, organism-based; method in brief: as §1
Rattus norvegicus [4] = species on record: Rattus norvegicus; test: Regional uptake of [18F]AFA in blood of rat pretreated with compound 7f; n=3; type: functional, organism-based
[5] = target: Sodium-dependent serotonin transporter (Rattus norvegicus) (UniProt P31652); test: Specific binding of [18F]AFA in rat hypothalamus after citalopram treatment; n=3; type: functional, tissue-based
Sodium-dependent serotonin transporter (Rattus norvegicus), sequence (P31652 whole entry): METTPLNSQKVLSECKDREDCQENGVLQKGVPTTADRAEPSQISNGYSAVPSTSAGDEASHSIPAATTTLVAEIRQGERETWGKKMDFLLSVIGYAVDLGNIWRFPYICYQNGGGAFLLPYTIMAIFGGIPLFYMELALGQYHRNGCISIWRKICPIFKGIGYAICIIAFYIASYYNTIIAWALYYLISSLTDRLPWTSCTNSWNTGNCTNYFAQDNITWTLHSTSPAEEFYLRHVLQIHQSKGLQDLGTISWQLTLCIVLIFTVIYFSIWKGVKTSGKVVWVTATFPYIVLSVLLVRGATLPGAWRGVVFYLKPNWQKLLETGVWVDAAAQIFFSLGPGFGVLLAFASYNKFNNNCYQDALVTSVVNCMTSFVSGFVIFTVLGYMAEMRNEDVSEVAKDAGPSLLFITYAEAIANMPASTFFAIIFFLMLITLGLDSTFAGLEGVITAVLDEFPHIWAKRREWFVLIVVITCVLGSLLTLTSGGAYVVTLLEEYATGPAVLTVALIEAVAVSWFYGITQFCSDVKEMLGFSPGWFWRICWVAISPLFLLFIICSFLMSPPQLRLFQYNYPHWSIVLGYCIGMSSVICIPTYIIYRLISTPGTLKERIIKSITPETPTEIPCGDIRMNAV
Method in brief: (§2)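 Rats, three per group, were pretreated iv with blocker at 2 mg/kg in saline, or with saline as control, 10–15 min before tail-vein F-18 radioligand (about 20 µCi). Killed at 60 min and regional %ID/g determined. Specific binding = (region activity − cerebellum activity)/cerebellum activity; mean ± SD.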

Rattus norvegicus [6] = species on record: Rattus norvegicus; test: Regional uptake of [18F]AFA in frontal cortex of rat pretreated with compound nisoxetine; n=3; type: functional, organism-based; method in brief: as §1
Rattus norvegicus [7] = species on record: Rattus norvegicus; test: Regional uptake of [18F]AFA in cerebellum of rat pretreated with compound GBR-12935; n=3; type: functional, organism-based; method in brief: as §1
[8] = target: Sodium-dependent serotonin transporter (Rattus norvegicus) (UniProt P31652); test: Specific binding in rat hypothalamus at 30 min postinjection in vivo; type: functional, organism-based
Method in brief: (§3)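 Male Sprague-Dawley rats, n=3 per time point, received about 20 µCi of F-18 radioligand in saline iv by tail vein and were killed at 10–120 min. %ID/g was measured with decay and tail-residual correction. Hypothalamic specific binding = (%ID/g hypothalamus − %ID/g cerebellum)/%ID/g cerebellum; mean ± SD.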

Rattus norvegicus [9] = species on record: Rattus norvegicus; test: Regional uptake of [18F]AFA in frontal cortex of rat pretreated with compound GBR-12935; n=3; type: functional, organism-based; method in brief: as §1
[10] = target: Sodium-dependent serotonin transporter (Rattus norvegicus) (UniProt P31652); test: Specific binding in rat hypothalamus at 10 min postinjection in vivo; type: functional, organism-based; method in brief: as §3
[11] = target: Sodium-dependent serotonin transporter (Rattus norvegicus) (UniProt P31652); test: Specific binding of [18F]AFA in rat frontal cortex after GBR-12935 treatment; n=3; type: functional, tissue-based; method in brief: as §2
[12] = target: Sodium-dependent serotonin transporter (Rattus norvegicus) (UniProt P31652); test: Specific binding in rat hypothalamus at 120 min postinjection in vivo; type: functional, organism-based; method in brief: as §3
Rattus norvegicus [13] = species on record: Rattus norvegicus; test: Regional uptake of [18F]AFA in hippocampus of rat pretreated with compound nisoxetine; n=3; type: functional, organism-based; method in brief: as §1
[14] = target: Sodium-dependent serotonin transporter (Rattus norvegicus) (UniProt P31652); test: Specific binding of [18F]AFA in rat striatum after GBR-12935 treatment; n=3; type: functional, tissue-based; method in brief: as §2
[15] = target: Sodium-dependent serotonin transporter (Rattus norvegicus) (UniProt P31652); test: Specific binding of [18F]AFA in rat hypothalamus after nisoxetine treatment; n=3; type: functional, tissue-based; method in brief: as §2
[16] = target: Sodium-dependent serotonin transporter (Rattus norvegicus) (UniProt P31652); test: Specific binding of [18F]-AFA in rat striatum after nisoxetine treatment; n=3; type: functional, tissue-based; method in brief: as §2
Rattus norvegicus [17] = species on record: Rattus norvegicus; test: Regional uptake of [18F]AFA in blood of rat pretreated with compound nisoxetine; n=3; type: functional, organism-based; method in brief: as §1
[18] = target: Sodium-dependent serotonin transporter (Rattus norvegicus) (UniProt P31652); test: Specific binding of [18F]AFA in rat frontal cortex after citalopram treatment; n=3; type: functional, tissue-based; method in brief: as §2
Rattus norvegicus [19] = species on record: Rattus norvegicus; test: Regional uptake of [18F]-AFA in blood of rat pretreated with compound GBR-12935; n=3; type: functional, organism-based; method in brief: as §1
[20] = target: Sodium-dependent serotonin transporter (Rattus norvegicus) (UniProt P31652); test: Specific binding of [18F]AFA in rat thalamus after citalopram treatment; n=3; type: functional, tissue-based; method in brief: as §2
Rattus norvegicus [21] = species on record: Rattus norvegicus; test: Regional uptake of [18F]AFA in cerebellum of rat pretreated with compound 7f; n=3; type: functional, organism-based
Rattus norvegicus [22] = species on record: Rattus norvegicus; test: Regional uptake of [18F]AFA in striatum of rat pretreated with compound citalopram; n=3; type: functional, organism-based; method in brief: as §1
Rattus norvegicus [23] = species on record: Rattus norvegicus; test: Regional uptake of [18F]AFA in striatum of rat pretreated with compound nisoxetine; n=3; type: functional, organism-based; method in brief: as §1
[24] = target: Sodium-dependent serotonin transporter (Rattus norvegicus) (UniProt P31652); test: Specific binding in rat hypothalamus at 60 min postinjection in vivo; type: functional, organism-based; method in brief: as §3
Rattus norvegicus [25] = species on record: Rattus norvegicus; test: Regional uptake of [18F]AFA in thalamus of rat pretreated with compound nisoxetine; n=3; type: functional, organism-based; method in brief: as §1

- Specific binding [5]: 0.66 %ID/g
- Specific binding [8]: 0.57 %ID/g
- Specific binding [10]: 0.34 %ID/g
- Specific binding [11]: 0.64 %ID/g
- Specific binding (dimensionless ratio) [12]: 2.4
- Specific binding [14]: 0.84 %ID/g
- Specific binding [15]: 0.84 %ID/g
- Specific binding [16]: 0.58 %ID/g
- Specific binding [18]: 0.84 %ID/g
- Specific binding [20]: 0.74 %ID/g
- Specific binding [24]: 0.85 %ID/g
Structure (SMILES): CN(C)Cc1ccccc1Sc1ccc(CCCF)cc1N
- Uptake (Rattus norvegicus [1]): 0.08 %ID/g
- Uptake (Rattus norvegicus [2]): 0.08 %ID/g
- Uptake (Rattus norvegicus [3]): 0.17 %ID/g
- Uptake (Rattus norvegicus [4]): 0.07 %ID/g
- Uptake (Rattus norvegicus [6]): 0.13 %ID/g
- Uptake (Rattus norvegicus [7]): 0.09 %ID/g
- Uptake (Rattus norvegicus [9]): 0.15 %ID/g
- Uptake (Rattus norvegicus [13]): 0.16 %ID/g
- Uptake (Rattus norvegicus [17]): 0.08 %ID/g
- Uptake (Rattus norvegicus [19]): 0.09 %ID/g
- Uptake (Rattus norvegicus [21]): 0.08 %ID/g
- Uptake (Rattus norvegicus [22]): 0.12 %ID/g
- Uptake (Rattus norvegicus [23]): 0.13 %ID/g
- Uptake (Rattus norvegicus [25]): 0.15 %ID/g
